Results from ChEMBL document CHEMBL4196059, “Design, synthesis, and biological evaluation of stable β6.3-Helices: Discovery of non-hemolytic antibacterial peptides” (Eur J Med Chem, 2018).
Converted amounts (≈) assume the structure as drawn. The source made the active and inactive calls. The rule behind the calls is not given here. Residues, ends and D or L forms follow the SMILES beside them.

Tests used:
Lipid bilayer [1] = assay: Binding affinity to POPC vesicles by surface plasmon resonance spectroscopy
Outline: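 SPR on a dextran chip carrying immobilized POPC liposomes, with running buffer of 10 mM HEPES and 100 mM KCl at pH 7.4. Peptides in PBS were flowed at 25 μL/min at 10–1000 μM, with reference-subtracted response units. KD and Rmax were fitted from maximum response versus concentration. Regeneration used 20 mM CHAPS followed by fresh liposomes.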

Acinetobacter baumannii [2] = assay: Growth inhibition of Acinetobacter baumannii ATCC 19606 at 32 ug/ml after 18 hrs; format: functional; conditions: ATCC 19606 = CIP 70.34 = JCM 6841, 18 h, read-out: GI
Outline: (§1)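 Mid-log cultures were prepared as above and seeded at 5×10^5 CFU/mL with compound at a final 32 μg/mL, then held static at 37 °C for 18 h. Growth was read as OD600. Percent inhibition was calculated against media-only and bacteria-only controls on the same plate.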

[3] = Hemolytic activity against human RBC at 3.125 uM after 1 hr by Drabkin's assay relative to control; format: ADME, cell-based, Erythrocyte; conditions: human red blood cells (erythrocytes), read-out: Activity
Candida albicans = assay: Growth inhibition of Candida albicans ATCC 90028 at 32 ug/ml after 24 hrs by OD530 light-scattering microspectrophotometric method; conditions: ATCC 90028, 24 h, read-out: GI
Escherichia coli [4] = assay: Growth inhibition of Escherichia coli ATCC 25922 at 32 ug/ml after 18 hrs; format: functional; conditions: ATCC 25922, 18 h, read-out: GI; outline: as §1
[5] = Hemolytic activity against human RBC at 25 uM after 1 hr by Drabkin's assay relative to control; format: ADME, cell-based, Erythrocyte; conditions: human red blood cells (erythrocytes), read-out: Activity
[6] = Hemolytic activity against human RBC at 50 uM after 1 hr by Drabkin's assay relative to control; format: ADME, cell-based, Erythrocyte; conditions: human red blood cells (erythrocytes), read-out: Activity
[7] = Hemolytic activity against human RBC at 0.78 uM after 1 hr by Drabkin's assay relative to control; format: ADME, cell-based, Erythrocyte; conditions: human red blood cells (erythrocytes), read-out: Activity
Klebsiella pneumoniae [8] = assay: Growth inhibition of multidrug-resistant Klebsiella pneumoniae ATCC 700603 at 32 ug/ml after 18 hrs; format: functional; conditions: ATCC 700603, 18 h, read-out: GI
Outline: (§2)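 Mid-log cultures in cation-adjusted Mueller Hinton broth were added at 5×10^5 CFU/mL to wells at a final compound concentration of 32 μg/mL. Plates stood at 37 °C for 18 h. Growth was read by OD600, and % inhibition was computed against media-only and untreated-bacteria controls.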

Pseudomonas aeruginosa = assay: Growth inhibition of Pseudomonas aeruginosa ATCC 27853 at 32 ug/ml after 18 hrs; format: functional; conditions: ATCC 27853, 18 h, read-out: GI; outline: as §1
Erythrocyte = assay: Hemolytic activity against human RBC after 1 hr by Drabkin's assay; format: ADME, cell-based
[9] = Hemolytic activity against human RBC at 0.39 uM after 1 hr by Drabkin's assay relative to control; format: ADME, cell-based, Erythrocyte; conditions: human red blood cells (erythrocytes), read-out: Activity
Cryptococcus neoformans = assay: Growth inhibition of Cryptococcus neoformans H99 ATCC 208821 at 32 ug/ml after 24 hrs by resazurin dye-based microspectrophotometric assay; format: functional; conditions: var. grubii H99 ATCC 208821, 24 h, read-out: GI
Outline: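 Yeasts were grown 3 days on YPD agar at 30 °C, suspended from five colonies and diluted in YNB broth to a final 2.5×10^3 CFU/mL. Compound at a final 32 μg/mL; incubated 24 h at 35 °C without shaking. C. albicans was read at OD530. C. neoformans was read as OD600–570 after resazurin (0.001% final) and a further 2 h at 35 °C. Fluconazole was the standard.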

[10] = Hemolytic activity against human RBC at 6.25 uM after 1 hr by Drabkin's assay relative to control; format: ADME, cell-based, Erythrocyte; conditions: human red blood cells (erythrocytes), read-out: Activity
[11] = Hemolytic activity against human RBC at 1.56 uM after 1 hr by Drabkin's assay relative to control; format: ADME, cell-based, Erythrocyte; conditions: human red blood cells (erythrocytes), read-out: Activity
[12] = Hemolytic activity against human RBC at 12.5 uM after 1 hr by Drabkin's assay relative to control; format: ADME, cell-based, Erythrocyte; conditions: human red blood cells (erythrocytes), read-out: Activity
Staphylococcus aureus [13] = assay: Growth inhibition of methicillin-resistant Staphylococcus aureus ATCC 43300 at 32 ug/ml after 18 hrs; format: functional; conditions: ATCC 43300, 18 h, read-out: GI; outline: as §2
[14] = Induction of pore formation in DOPC vesicles at 20 uM after 3 hrs by carboxyfluorescein dye leakage assay; conditions: in the assay text read “after 3 mins” for “after 3 hrs”
Outline: (§3)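 POPC or DOPC liposomes were hydrated in 10 mM HEPES, 100 mM KCl, pH 7.4, containing 50 mM carboxyfluorescein. Size was checked by dynamic light scattering, and vesicles were used at 2.2×10^10 per mL. Peptide at 20 μM was equilibrated with vesicles for 3 min, and dye leakage was measured.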

Escherichia coli [15] = assay: Antibacterial activity against Escherichia coli ATCC 25922 after 18 hrs by polystyrene 96-well plate-based method; format: functional; conditions: ATCC 25922, 18 h
Outline: (§4)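 Strains grown in cation-adjusted Mueller Hinton broth at 37 °C for 12 h, diluted 40-fold and regrown 1.5–3 h to mid-log. Inoculum was 5×10^5 CFU/mL in 12-point dose response, in non-binding surface or polystyrene plates, in duplicate. Plates stood at 37 °C for 18 h. MIC was read by OD600.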

Klebsiella pneumoniae [16] = assay: Antibacterial activity against multidrug-resistant Klebsiella pneumoniae ATCC 700603 after 18 hrs by non-binding surface 96-well plate-based method; format: functional; conditions: ATCC 700603, 18 h; outline: as §4
Escherichia coli [17] = assay: Antibacterial activity against Escherichia coli ATCC 25922 after 18 hrs by non-binding surface 96-well plate-based method; format: functional; conditions: ATCC 25922, 18 h
Outline: (§5)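 Cultured in cation-adjusted Mueller Hinton broth at 37 °C for 12 h, diluted 40-fold and grown 1.5–3 h to mid-log. Seeded at 5×10^5 CFU/mL over a 12-point dose response in non-binding surface and polystyrene 96-well plates, duplicates (n=2). Incubated static at 37 °C for 18 h. MIC read from OD600 light scattering; colistin and vancomycin as standards.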

Acinetobacter baumannii [18] = assay: Antibacterial activity against Acinetobacter baumannii ATCC 19606 after 18 hrs by polystyrene 96-well plate-based method; format: functional; conditions: ATCC 19606 = CIP 70.34 = JCM 6841, 18 h; outline: as §5
Acinetobacter baumannii [19] = assay: Antibacterial activity against Acinetobacter baumannii ATCC 19606 after 18 hrs by non-binding surface 96-well plate-based method; format: functional; conditions: ATCC 19606 = CIP 70.34 = JCM 6841, 18 h; outline: as §4
Klebsiella pneumoniae [20] = assay: Antibacterial activity against multidrug-resistant Klebsiella pneumoniae ATCC 700603 after 18 hrs by polystyrene 96-well plate-based method; format: functional; conditions: ATCC 700603, 18 h; outline: as §4
Lipid bilayer [21] = assay: Induction of pore formation in POPC vesicles at 20 uM after 3 hrs by carboxyfluorescein dye leakage assay; conditions: in the assay text read “after 3 mins” for “after 3 hrs”; outline: as §3
Staphylococcus aureus [22] = assay: Antibacterial activity against methicillin-resistant Staphylococcus aureus ATCC 43300 after 18 hrs by polystyrene 96-well plate-based method; format: functional; conditions: ATCC 43300, 18 h; outline: as §4
Staphylococcus aureus [23] = assay: Antibacterial activity against methicillin-resistant Staphylococcus aureus ATCC 43300 after 18 hrs by non-binding surface 96-well plate-based method; format: functional; conditions: ATCC 43300, 18 h; outline: as §4
[24] = Hemolytic activity against human RBC; format: ADME, cell-based, Erythrocyte; conditions: human red blood cells (erythrocytes)

## CC(C)(C)OC(=O)N1CCC[C@H]1C(=O)N1CCCN1C(=O)N1CCC[C@H]1C(=O)N1CCCN1C(=O)N1CCC[C@H]1C(=O)N1CCCN1C(=O)N1CCC[C@H]1C(=O)N1CCCN1C(=O)N1CCC[C@H]1C(=O)N1CCCN1C(=O)N1CCC[C@H]1C(=O)N1CCCN1C(=O)N1CCC[C@H]1C(=O)N1CCCN1C(=O)N1CCC[C@H]1C(=O)N1CCCN1C(=O)OCc1ccccc1
Lipid bilayer [1]
  Kd: 440 µM
  Rmax: 632
Acinetobacter baumannii [2]
  inhibition of growth at 32 µg/mL: 17.8%
[3]
  hemolysis at 1 h, 3.125 µM: 0.02%
Candida albicans
  inhibition of growth at 32 µg/mL: 2.92%
Escherichia coli [4]
  inhibition of growth at 32 µg/mL: 5.27%
[5]
  hemolysis at 1 h, 25 µM: -0.23%
[6]
  hemolysis at 1 h, 50 µM: -0.42%
[7]
  hemolysis at 1 h, 0.78 µM: 0.15%
Klebsiella pneumoniae [8]
  inhibition of growth at 32 µg/mL: 5.27%
Pseudomonas aeruginosa
  inhibition of growth at 32 µg/mL: -8.18%
Erythrocyte
  Activity: Dose-dependent effect
[9]
  hemolysis at 1 h, 0.39 µM: -0.04%
Cryptococcus neoformans
  inhibition of growth at 32 µg/mL: -3.43%
[10]
  hemolysis at 1 h, 6.25 µM: -0.11%
[11]
  hemolysis at 1 h, 1.56 µM: -0.04%
[12]
  hemolysis at 1 h, 12.5 µM: -0.17%
Staphylococcus aureus [13]
  inhibition of growth at 32 µg/mL: 20.7%
[14]
  Activity: inactive

## CN[C@H](CC(C)C)C(=O)N[C@H]1C(=O)N[C@@H](CC(N)=O)C(=O)N[C@H]2C(=O)N[C@H]3C(=O)N[C@H](C(=O)N[C@H](C(=O)O)c4cc(O)cc(O)c4-c4cc3ccc4O)[C@H](O)c3ccc(c(Cl)c3)Oc3cc2cc(c3O[C@@H]2O[C@H](CO)[C@@H](O)[C@H](O)[C@H]2O[C@H]2C[C@](C)(N)[C@H](O)[C@H](C)O2)Oc2ccc(cc2Cl)[C@H]1O [VANCOMYCIN]
Escherichia coli [15]
  MIC: > 32 µg/mL
Klebsiella pneumoniae [16]
  MIC: > 32 µg/mL
Escherichia coli [17]
  MIC: > 32 µg/mL
Acinetobacter baumannii [18]
  MIC: > 32 µg/mL
Acinetobacter baumannii [19]
  MIC: > 32 µg/mL
Klebsiella pneumoniae [20]
  MIC: > 32 µg/mL

## CC(C)C[C@@H](NC(=O)[C@H](C)NC(=O)CNC(=O)[C@@H](NC=O)C(C)C)C(=O)N[C@@H](C)C(=O)N[C@@H](C(=O)N[C@H](C(=O)N[C@@H](C(=O)N[C@@H](Cc1c[nH]c2ccccc12)C(=O)N[C@H](CC(C)C)C(=O)N[C@@H](Cc1c[nH]c2ccccc12)C(=O)N[C@H](CC(C)C)C(=O)N[C@@H](Cc1c[nH]c2ccccc12)C(=O)N[C@H](CC(C)C)C(=O)N[C@@H](Cc1c[nH]c2ccccc12)C(=O)NCCO)C(C)C)C(C)C)C(C)C (HELM PEPTIDE1{[O=C[*:2]].V.G.A.[dL].A.[dV].V.[dV].W.[dL].W.[dL].W.[dL].W.[OCCN[*:1]]}$$$$V2.0)
Lipid bilayer [21]
  Activity: 100%
Escherichia coli [15]
  MIC: > 50 µg/mL
Acinetobacter baumannii [2]
  inhibition of growth at 32 µg/mL: 6.51%
[3]
  hemolysis at 1 h, 3.125 µM: 84.7%
Staphylococcus aureus [22]
  MIC: 25 to 50 µg/mL (≈ 13.3 to 26.6 µM)
Klebsiella pneumoniae [16]
  MIC: > 50 µg/mL
Escherichia coli [17]
  MIC: > 50 µg/mL
Candida albicans
  inhibition of growth at 32 µg/mL: 8.67%
Escherichia coli [4]
  inhibition of growth at 32 µg/mL: 11.1%
[5]
  hemolysis at 1 h, 25 µM: 52.8%
[6]
  hemolysis at 1 h, 50 µM: 48.5%
[7]
  hemolysis at 1 h, 0.78 µM: 59.4%
Klebsiella pneumoniae [8]
  inhibition of growth at 32 µg/mL: 11.2%
Pseudomonas aeruginosa
  inhibition of growth at 32 µg/mL: -6.36%
Acinetobacter baumannii [18]
  MIC: > 50 µg/mL
Erythrocyte
  Activity: Dose-dependent effect
[9]
  hemolysis at 1 h, 0.39 µM: 5.43%
Staphylococcus aureus [23]
  MIC: > 50 µg/mL
Acinetobacter baumannii [19]
  MIC: > 50 µg/mL
Cryptococcus neoformans
  inhibition of growth at 32 µg/mL: -0.81%
[10]
  hemolysis at 1 h, 6.25 µM: 87.2%
[11]
  hemolysis at 1 h, 1.56 µM: 74.8%
Klebsiella pneumoniae [20]
  MIC: > 50 µg/mL
[12]
  hemolysis at 1 h, 12.5 µM: 66.1%
Staphylococcus aureus [13]
  inhibition of growth at 32 µg/mL: 24.9%
[24]
  HC50: 5 µM
